Key:
Format in all cases: tissue-based, Muscle tissue
[1] = Cytotoxicity against human skeletal muscle Myoblast at 100 uL on day 5 by WST-1 assay
In short: (§1)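 After 5 days of NRTI treatment at Cmax levels, 100 μl WST-1 reagent was added per well and incubated 1 h at 37°C, 5% CO2. Supernatant absorbance was read at 450 nm in duplicate. Results are the ratio of treated to untreated wells, run in triplicate.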

[2] = Cytotoxicity against human skeletal muscle Myoblast assessed as increase in mitochondrial DNA on day 2 by RT-PCR relative to untreated control
In short: (§2)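 Myoblasts were treated from 20-30% confluence with NRTIs at plasma Cmax levels (ddI 11.8, d4T 3.6, AZT 7.1, 3TC 8.3, ABV 3.0 μmol), singly or combined. Medium was changed every 2 days at 37°C, 5% CO2, and cells were harvested on day 2 or 5. mtDNA and nDNA were measured by LightCycler real-time PCR in duplicate. The mtDNA:nDNA ratio is expressed relative to untreated cells. Five repeats.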

[3] = Cytotoxicity against human skeletal muscle Myoblast assessed as change in POLG mitochondrial RNA level on day 2 by RT-PCR relative to untreated control
In short: (§3)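 Proliferating human skeletal muscle myoblasts were treated from 20-30% confluence in growth medium, with NRTIs dissolved in sterile water. Doses were plasma Cmax levels (ddI 11.8, d4T 3.6, AZT 7.1, 3TC 8.3, ABV 3.0 μmol), given singly or as combinations. Controls got medium only, and medium was renewed every 2 days at 37°C, 5% CO2. Real-time RT-PCR copies were normalized to G6PDH and expressed relative to untreated cells. Five repeats.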

[4] = Cytotoxicity against human skeletal muscle Myotube assessed as change in POLG mitochondrial RNA level on day 5 by RT-PCR relative to untreated control
In short: (§4)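 Myoblasts at 70-80% confluence were differentiated into myotubes for 72 h in alpha-MEM with 10% FCS and penicillin/streptomycin. They were then treated with NRTIs at plasma Cmax levels (ddI 11.8, d4T 3.6, AZT 7.1, 3TC 8.3, ABV 3.0 μmol) for 5 days at 37°C, 5% CO2, with medium renewed every 2 days. mtDNA:nDNA, or RNA:G6PDH copies by real-time PCR, is expressed relative to untreated cells. Five repeats.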

[5] = Cytotoxicity against human skeletal muscle Myoblast assessed as change in MTCYB mitochondrial RNA level on day 2 by RT-PCR relative to untreated control; in short: as §3
[6] = Cytotoxicity against human skeletal muscle Myotube assessed as change in Tfam mitochondrial RNA level on day 5 by RT-PCR relative to untreated control; in short: as §4
[7] = Cytotoxicity against human skeletal muscle Myotube at 100 uL on day 5 by WST-1 assay; in short: as §1
[8] = Cytotoxicity against human skeletal muscle Myoblast assessed as change in MTCO3 mitochondrial RNA level on day 2 by RT-PCR relative to untreated control; in short: as §3
[9] = Cytotoxicity against human skeletal muscle Myoblast assessed as change in Tfam mitochondrial RNA level on day 5 by RT-PCR relative to untreated control; in short: as §3
[10] = Cytotoxicity against human skeletal muscle Myoblast assessed as change in POLG mitochondrial RNA level on day 5 by RT-PCR relative to untreated control; in short: as §3
[11] = Cytotoxicity against human skeletal muscle Myoblast assessed as change in Tfam mitochondrial RNA level on day 2 by RT-PCR relative to untreated control; in short: as §3
[12] = Cytotoxicity against human skeletal muscle Myoblast assessed as increase in mitochondrial DNA on day 5 by RT-PCR relative to untreated control; in short: as §2
[13] = Cytotoxicity against human skeletal muscle Myotube assessed as decrease in MTCYB mitochondrial RNA level on day 5 by RT-PCR relative to untreated control; in short: as §4
[14] = Cytotoxicity against human skeletal muscle Myoblast assessed as decrease in MTCYB mitochondrial RNA level on day 5 by RT-PCR relative to untreated control; in short: as §3
[15] = Cytotoxicity against human skeletal muscle Myotube assessed as decrease in mitochondrial DNA on day 5 by RT-PCR relative to untreated control; in short: as §4
[16] = Cytotoxicity against human skeletal muscle Myoblast assessed as decrease in mitochondrial DNA on day 2 by RT-PCR relative to untreated control; in short: as §2
[17] = Cytotoxicity against human skeletal muscle Myoblast assessed as decrease in mitochondrial DNA on day 5 by RT-PCR relative to untreated control; in short: as §2
[18] = Cytotoxicity against human skeletal muscle Myotube assessed as decrease in MTCO3 mitochondrial RNA level on day 5 by RT-PCR relative to untreated control; in short: as §4

SMILES	Activity [1]	Ratio [2]	Activity [3]	Activity [4]	Activity [5]	Activity [6]	Activity [7]	Activity [8]	Activity [9]	Activity [10]	Activity [11]	Ratio [12]	Ratio [13]	Ratio [14]	Ratio [15]	Ratio [16]	Ratio [17]	Ratio [18]
Nc1nc(NC2CC2)c2ncn([C@H]3C=C[C@@H](CO)C3)c2n1.Nc1nc(NC2CC2)c2ncn([C@H]3C=C[C@@H](CO)C3)c2n1.O=S(=O)(O)O [ABACAVIR SULFATE]	Non-toxic	1.19	Non-toxic	Non-toxic	Non-toxic	Non-toxic	Non-toxic	Non-toxic	Non-toxic	Non-toxic	Non-toxic	1.07						
O=c1[nH]cnc2c1ncn2[C@H]1CC[C@@H](CO)O1 [DIDANOSINE]	Non-toxic		Non-toxic	Non-toxic	Non-toxic	Non-toxic	Non-toxic	Non-toxic	Non-toxic	Non-toxic	Non-toxic		0.66	0.51	0.5	0.51	0.22	
Nc1ccn([C@@H]2CS[C@H](CO)O2)c(=O)n1 [LAMIVUDINE]	Non-toxic	1.16	Non-toxic	Non-toxic	Non-toxic	Non-toxic	Non-toxic	Non-toxic	Non-toxic	Non-toxic	Non-toxic	0.94						
Cc1cn([C@H]2C=C[C@@H](CO)O2)c(=O)[nH]c1=O [STAVUDINE]	Non-toxic	1.2	Non-toxic	Non-toxic	Non-toxic	Non-toxic	Non-toxic	Non-toxic	Non-toxic	Non-toxic	Non-toxic	0.98						0.69
Cc1cn([C@H]2C[C@H](N=[N+]=[N-])[C@@H](CO)O2)c(=O)[nH]c1=O [ZIDOVUDINE]	Non-toxic	1.45	Non-toxic	Non-toxic	Non-toxic	Non-toxic	Non-toxic	Non-toxic	Non-toxic	Non-toxic	Non-toxic	1.14						

— ChEMBL document CHEMBL1671862, “Impact of nucleoside reverse transcriptase inhibitors on mitochondrial DNA and RNA in human skeletal muscle cells” (Antimicrob Agents Chemother, 2008)
